For three molecules, fold change (FC) and inhibition results are on record in ChEMBL document CHEMBL5653631, “A Potent and Selective ULK1 Inhibitor Suppresses Autophagy and Sensitizes Cancer Cells to Nutrient Stress” (iScience, 2018).

Assay [1] concerns the target Calcium/calmodulin-dependent protein kinase type II subunit alpha (Homo sapiens) (UniProt Q9UQM7). Put plainly: Inhibition of human recombinant CaMK2a at 15 nM related to control ULK1.
In assay [2] the target is Receptor tyrosine-protein kinase erbB-4 (Homo sapiens) (UniProt Q15303). Briefly: Inhibition of human recombinant ErbB4 at 40 nM related to control ULK1.
Sequence of Receptor tyrosine-protein kinase erbB-4 (Homo sapiens) (Q15303 whole entry): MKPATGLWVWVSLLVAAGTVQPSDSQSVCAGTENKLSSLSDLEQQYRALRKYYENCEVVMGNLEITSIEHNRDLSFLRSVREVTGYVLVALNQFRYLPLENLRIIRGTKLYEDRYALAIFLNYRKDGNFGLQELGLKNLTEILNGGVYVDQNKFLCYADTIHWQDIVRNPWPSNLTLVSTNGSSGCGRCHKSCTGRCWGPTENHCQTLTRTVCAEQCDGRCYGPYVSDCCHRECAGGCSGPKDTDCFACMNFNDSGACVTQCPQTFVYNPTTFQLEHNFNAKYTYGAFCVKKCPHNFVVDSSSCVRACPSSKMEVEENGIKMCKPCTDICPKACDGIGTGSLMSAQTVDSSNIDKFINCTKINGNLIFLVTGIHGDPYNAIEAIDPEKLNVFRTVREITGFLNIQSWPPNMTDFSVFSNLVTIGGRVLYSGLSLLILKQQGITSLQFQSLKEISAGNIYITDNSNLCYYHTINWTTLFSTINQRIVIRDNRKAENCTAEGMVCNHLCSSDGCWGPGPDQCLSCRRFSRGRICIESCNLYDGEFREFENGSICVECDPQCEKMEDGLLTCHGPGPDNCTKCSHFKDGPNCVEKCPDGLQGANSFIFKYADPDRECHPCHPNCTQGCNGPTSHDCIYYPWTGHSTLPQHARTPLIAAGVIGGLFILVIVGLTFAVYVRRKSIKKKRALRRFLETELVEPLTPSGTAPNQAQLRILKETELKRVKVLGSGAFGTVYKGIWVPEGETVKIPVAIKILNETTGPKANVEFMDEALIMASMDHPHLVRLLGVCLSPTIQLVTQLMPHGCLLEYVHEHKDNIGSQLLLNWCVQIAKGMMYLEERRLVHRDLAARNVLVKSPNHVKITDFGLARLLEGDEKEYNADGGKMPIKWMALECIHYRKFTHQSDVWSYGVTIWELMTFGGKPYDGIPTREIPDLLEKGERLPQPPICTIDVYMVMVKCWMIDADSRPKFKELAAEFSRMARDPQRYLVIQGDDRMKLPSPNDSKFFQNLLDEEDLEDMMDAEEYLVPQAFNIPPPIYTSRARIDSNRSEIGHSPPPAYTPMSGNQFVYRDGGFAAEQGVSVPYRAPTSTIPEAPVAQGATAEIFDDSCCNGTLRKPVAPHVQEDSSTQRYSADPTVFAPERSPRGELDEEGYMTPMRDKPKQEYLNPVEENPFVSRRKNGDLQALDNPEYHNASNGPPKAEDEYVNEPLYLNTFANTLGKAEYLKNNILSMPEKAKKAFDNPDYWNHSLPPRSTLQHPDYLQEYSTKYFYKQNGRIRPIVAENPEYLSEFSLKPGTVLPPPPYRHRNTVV
For assay [3], the target named is T1, Serine/threonine-protein kinase BRSK1 (Homo sapiens) (UniProt Q8TDC3).
T1 sequence (whole entry): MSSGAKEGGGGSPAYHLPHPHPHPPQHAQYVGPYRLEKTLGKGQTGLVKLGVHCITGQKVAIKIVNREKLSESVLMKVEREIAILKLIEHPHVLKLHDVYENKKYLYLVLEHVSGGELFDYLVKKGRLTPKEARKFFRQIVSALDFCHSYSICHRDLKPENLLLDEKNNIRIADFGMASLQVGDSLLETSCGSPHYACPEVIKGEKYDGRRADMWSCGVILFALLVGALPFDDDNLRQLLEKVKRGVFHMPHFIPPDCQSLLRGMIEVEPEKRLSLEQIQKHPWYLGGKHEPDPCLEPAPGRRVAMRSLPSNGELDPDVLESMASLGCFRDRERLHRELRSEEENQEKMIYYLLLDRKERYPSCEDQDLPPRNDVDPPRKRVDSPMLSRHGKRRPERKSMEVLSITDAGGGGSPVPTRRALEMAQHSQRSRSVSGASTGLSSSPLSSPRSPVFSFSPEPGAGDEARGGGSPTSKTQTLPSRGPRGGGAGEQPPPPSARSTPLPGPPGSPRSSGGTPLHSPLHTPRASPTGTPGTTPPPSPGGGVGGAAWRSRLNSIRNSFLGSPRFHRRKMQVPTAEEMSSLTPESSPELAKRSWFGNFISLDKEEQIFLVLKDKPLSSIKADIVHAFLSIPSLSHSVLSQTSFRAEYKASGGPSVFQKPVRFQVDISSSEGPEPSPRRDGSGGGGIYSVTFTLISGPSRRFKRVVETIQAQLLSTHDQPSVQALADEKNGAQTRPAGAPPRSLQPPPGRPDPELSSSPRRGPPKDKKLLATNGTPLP
Briefly: Inhibition of human recombinant BRSK1 at 40 nM in presence of ATP by radiometric assay relative to control. In outline: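 Recombinant human kinase panel (327 kinases) run as radiometric activity assays, each kinase in duplicate at one compound concentration. Activity remaining expressed relative to vehicle control; percent inhibition taken as 100% minus % activity remaining.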

Assay [4] has as its target T2, Testis-specific serine/threonine-protein kinase 2 (Homo sapiens) (UniProt Q96PF2).
T2 sequence (whole entry): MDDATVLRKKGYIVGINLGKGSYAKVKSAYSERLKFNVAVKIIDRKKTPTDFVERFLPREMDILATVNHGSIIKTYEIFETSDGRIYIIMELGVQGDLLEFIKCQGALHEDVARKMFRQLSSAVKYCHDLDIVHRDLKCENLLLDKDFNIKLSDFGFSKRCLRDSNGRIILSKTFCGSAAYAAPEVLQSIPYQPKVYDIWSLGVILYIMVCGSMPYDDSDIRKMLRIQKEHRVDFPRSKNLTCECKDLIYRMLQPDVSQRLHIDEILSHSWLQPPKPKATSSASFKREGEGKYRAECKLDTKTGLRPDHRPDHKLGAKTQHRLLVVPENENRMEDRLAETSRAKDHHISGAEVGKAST
Briefly: Inhibition of human recombinant TSSK2 at 40 nM related to control ULK1.

In assay [5] the target is PAS domain-containing serine/threonine-protein kinase (Homo sapiens) (UniProt Q96RG2). Put plainly: Inhibition of human recombinant PASK at 500 nM in presence of ATP by radiometric assay relative to control.
Sequence of PAS domain-containing serine/threonine-protein kinase (Homo sapiens) (Q96RG2 whole entry, the tested form may be a part): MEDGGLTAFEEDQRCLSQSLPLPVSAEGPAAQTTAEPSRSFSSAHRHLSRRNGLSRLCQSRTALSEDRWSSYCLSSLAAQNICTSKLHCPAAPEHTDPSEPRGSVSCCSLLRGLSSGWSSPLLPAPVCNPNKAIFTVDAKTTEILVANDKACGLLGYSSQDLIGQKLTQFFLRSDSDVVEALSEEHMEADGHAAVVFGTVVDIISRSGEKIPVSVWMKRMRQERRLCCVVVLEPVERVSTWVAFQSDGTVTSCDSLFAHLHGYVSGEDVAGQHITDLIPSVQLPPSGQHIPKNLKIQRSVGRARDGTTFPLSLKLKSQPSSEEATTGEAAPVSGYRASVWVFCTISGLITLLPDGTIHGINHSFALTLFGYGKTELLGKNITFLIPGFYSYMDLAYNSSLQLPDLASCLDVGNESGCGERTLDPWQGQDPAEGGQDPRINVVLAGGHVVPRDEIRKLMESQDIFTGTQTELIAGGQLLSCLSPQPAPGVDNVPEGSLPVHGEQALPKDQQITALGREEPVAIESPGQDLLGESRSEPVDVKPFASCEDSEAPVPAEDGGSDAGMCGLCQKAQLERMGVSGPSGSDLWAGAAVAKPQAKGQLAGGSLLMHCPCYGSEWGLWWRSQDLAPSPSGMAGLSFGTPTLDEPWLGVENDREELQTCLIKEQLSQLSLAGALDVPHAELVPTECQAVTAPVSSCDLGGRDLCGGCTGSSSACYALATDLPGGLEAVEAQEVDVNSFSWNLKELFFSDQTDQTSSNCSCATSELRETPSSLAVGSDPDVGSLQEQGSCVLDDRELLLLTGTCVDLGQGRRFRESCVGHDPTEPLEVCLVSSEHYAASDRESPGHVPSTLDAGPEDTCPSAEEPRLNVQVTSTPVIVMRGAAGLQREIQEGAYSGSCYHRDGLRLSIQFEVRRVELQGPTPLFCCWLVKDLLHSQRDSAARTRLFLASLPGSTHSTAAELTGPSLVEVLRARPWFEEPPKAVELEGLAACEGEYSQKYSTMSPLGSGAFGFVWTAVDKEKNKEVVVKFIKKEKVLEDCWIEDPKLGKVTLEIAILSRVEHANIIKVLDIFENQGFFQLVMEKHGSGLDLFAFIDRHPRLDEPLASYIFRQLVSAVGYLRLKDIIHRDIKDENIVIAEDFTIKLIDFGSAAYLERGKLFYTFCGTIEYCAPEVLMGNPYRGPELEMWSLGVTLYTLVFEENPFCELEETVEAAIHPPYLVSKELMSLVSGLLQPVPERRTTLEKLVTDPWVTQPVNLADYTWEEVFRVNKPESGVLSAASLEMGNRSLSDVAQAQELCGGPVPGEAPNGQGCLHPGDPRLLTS
Assay [6] has as its target T3, Serine/threonine-protein kinase TAO1 (Homo sapiens) (UniProt Q7L7X3).
T3 sequence (whole entry): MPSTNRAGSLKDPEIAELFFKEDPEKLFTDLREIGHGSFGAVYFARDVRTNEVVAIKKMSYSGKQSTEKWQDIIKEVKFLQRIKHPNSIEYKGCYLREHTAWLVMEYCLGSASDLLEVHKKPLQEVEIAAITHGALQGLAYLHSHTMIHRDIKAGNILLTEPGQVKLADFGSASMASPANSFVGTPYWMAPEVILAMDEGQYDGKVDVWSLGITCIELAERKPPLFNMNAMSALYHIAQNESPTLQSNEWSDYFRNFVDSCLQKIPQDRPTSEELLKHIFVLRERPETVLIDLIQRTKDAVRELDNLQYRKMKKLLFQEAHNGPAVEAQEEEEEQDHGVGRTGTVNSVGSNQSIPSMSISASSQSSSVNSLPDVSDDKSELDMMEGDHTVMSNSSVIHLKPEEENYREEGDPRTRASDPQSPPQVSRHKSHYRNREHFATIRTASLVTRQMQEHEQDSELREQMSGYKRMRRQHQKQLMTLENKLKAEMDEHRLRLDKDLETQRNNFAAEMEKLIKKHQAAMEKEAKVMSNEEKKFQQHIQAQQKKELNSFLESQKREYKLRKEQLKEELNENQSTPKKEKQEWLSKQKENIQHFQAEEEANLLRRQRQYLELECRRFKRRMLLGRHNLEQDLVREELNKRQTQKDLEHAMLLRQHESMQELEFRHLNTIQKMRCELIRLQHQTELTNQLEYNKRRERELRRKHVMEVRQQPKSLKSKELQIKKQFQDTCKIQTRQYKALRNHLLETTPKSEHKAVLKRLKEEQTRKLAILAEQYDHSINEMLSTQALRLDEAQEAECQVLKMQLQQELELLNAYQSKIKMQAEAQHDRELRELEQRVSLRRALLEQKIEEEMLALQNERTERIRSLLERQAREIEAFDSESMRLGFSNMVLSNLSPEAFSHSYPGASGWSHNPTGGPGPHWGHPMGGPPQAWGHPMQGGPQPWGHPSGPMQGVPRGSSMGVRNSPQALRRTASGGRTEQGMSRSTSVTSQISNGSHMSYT
Briefly: Inhibition of human recombinant TAO1 at 500 nM in presence of ATP by radiometric assay relative to control.

The target of assay [7] is Homeodomain-interacting protein kinase 3 (Homo sapiens) (UniProt Q9H422). Briefly: Inhibition of human recombinant HIPK3 at 500 nM related to control ULK1.
Sequence of Homeodomain-interacting protein kinase 3 (Homo sapiens) (Q9H422 whole entry, looked up): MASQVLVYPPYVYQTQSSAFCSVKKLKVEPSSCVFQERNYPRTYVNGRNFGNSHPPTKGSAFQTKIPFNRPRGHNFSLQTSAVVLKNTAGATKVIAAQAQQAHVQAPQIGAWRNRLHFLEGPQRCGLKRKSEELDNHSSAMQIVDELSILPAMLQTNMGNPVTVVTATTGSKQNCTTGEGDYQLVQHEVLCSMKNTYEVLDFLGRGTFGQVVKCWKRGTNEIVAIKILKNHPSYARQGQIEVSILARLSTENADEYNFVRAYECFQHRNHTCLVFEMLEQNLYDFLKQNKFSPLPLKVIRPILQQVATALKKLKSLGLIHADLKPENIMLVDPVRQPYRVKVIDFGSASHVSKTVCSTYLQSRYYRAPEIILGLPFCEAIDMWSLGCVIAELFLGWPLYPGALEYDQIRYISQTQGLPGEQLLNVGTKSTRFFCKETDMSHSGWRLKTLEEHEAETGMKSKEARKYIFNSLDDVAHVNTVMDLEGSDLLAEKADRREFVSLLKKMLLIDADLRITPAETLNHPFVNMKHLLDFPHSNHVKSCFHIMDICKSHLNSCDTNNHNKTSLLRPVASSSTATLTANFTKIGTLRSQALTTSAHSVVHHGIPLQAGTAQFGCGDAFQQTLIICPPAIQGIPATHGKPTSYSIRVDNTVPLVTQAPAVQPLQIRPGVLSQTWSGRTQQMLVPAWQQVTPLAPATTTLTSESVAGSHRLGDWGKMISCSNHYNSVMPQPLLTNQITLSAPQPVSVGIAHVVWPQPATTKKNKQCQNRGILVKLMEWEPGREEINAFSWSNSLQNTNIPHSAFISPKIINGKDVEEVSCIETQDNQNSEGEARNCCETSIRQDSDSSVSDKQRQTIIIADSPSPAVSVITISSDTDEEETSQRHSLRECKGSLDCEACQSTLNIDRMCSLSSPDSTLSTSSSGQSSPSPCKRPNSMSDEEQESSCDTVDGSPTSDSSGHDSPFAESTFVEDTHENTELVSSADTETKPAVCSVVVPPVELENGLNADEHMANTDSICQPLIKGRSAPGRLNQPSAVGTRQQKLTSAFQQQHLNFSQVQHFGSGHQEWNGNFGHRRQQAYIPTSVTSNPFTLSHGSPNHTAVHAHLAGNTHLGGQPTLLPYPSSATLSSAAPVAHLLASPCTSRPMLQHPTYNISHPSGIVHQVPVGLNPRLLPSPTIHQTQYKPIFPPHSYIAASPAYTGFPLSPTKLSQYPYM

Sequence of Calcium/calmodulin-dependent protein kinase type II subunit alpha (Homo sapiens) (Q9UQM7 whole entry): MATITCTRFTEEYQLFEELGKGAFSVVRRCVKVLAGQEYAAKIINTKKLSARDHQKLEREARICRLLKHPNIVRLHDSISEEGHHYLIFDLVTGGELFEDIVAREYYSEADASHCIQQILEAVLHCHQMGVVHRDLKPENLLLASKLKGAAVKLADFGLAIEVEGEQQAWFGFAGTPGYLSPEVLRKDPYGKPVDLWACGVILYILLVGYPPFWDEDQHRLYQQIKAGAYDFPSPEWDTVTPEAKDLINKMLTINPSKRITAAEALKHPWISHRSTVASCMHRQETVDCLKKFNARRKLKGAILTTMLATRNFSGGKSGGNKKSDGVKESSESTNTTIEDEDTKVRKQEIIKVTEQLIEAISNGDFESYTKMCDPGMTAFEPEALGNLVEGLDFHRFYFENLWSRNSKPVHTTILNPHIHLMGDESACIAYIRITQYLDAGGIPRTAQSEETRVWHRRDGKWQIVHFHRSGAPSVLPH

Turning to `CC(C)[C@H](NC(=O)c1cc(-c2cnn3cc(-c4ccc(OCCN5CCCCC5)cc4)cnc23)cs1)C(F)(F)F`, the fold change (FC) in assay [1] stood at 0.47.
`O=C(N[C@@H](C1CC1)C(F)(F)F)c1cc(-c2cnn3cc(-c4ccc(F)cc4)cnc23)cs1`: the fold change (FC) in assay [2] and in assay [4] was 0 each time. Further, the inhibition (in general, how much of the control response was suppressed) in assay [3] is 2%.
Turning to `CNC(=O)c1ccccc1Oc1nc(Nc2cc(OC)c(OC)c(OC)c2)ncc1Br`, the inhibition was 10% in assay [5] and 6% in assay [6]. The fold change (FC) in assay [7] was 0.08.
